Measured values from ChEMBL document CHEMBL3734675, “Synthesis, antimycobacterial and antibacterial activity of fluoroquinolone derivatives containing an 3-alkoxyimino-4-(cyclopropylanimo)methylpyrrolidine moiety” (2015).
Values after ≈ are worked out from the molar mass of the structure shown.

Legend:
Format in all cases: functional
Enterococcus faecalis [1] = assay: Potency index, ratio of ciprofloxacin MIC to compound MIC for Enterococcus faecalis 14-1
Enterococcus faecalis [2] = assay: Potency index, ratio of levofloxacin MIC to compound MIC for Enterococcus faecalis 14-1
[3] = test system: Staphylococcus epidermidis; assay: Potency index, ratio of ciprofloxacin MIC to compound MIC for methicillin-resistant Staphylococcus epidermidis 14-21
[4] = test system: Staphylococcus epidermidis; assay: Potency index, ratio of levofloxacin MIC to compound MIC for methicillin-resistant Staphylococcus epidermidis 14-21
Enterococcus faecium [5] = assay: Potency index, ratio of levofloxacin MIC to compound MIC for Enterococcus faecium 14-2
Streptococcus pneumoniae = assay: Antibacterial activity against methicillin-resistant Streptococcus pneumoniae ATCC 19615 after 18 to 24 hrs by two-fold serial dilution method
Summary of the method: (§1)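 Agar media, standard twofold serial dilution. MIC is the lowest concentration giving complete inhibition of bacterial growth after incubation at 35 °C for 18–24 h. Ciprofloxacin and levofloxacin were run as comparators.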

Klebsiella pneumoniae [6] = assay: Antibacterial activity against Klebsiella pneumoniae 14-4 after 18 to 24 hrs by two-fold serial dilution method
Summary of the method: (§2)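 Twofold serial dilution in agar media against Gram-positive and Gram-negative strains. Plates incubated at 35 °C for 18–24 h. MIC read as the lowest compound concentration giving complete inhibition of bacterial growth.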

Escherichia coli [7] = assay: Antibacterial activity against Escherichia coli ATCC 25922 after 18 to 24 hrs by two-fold serial dilution method; summary of the method: as §2
Escherichia coli [8] = assay: Antibacterial activity against extended-spectrum beta-lactamase producing Escherichia coli 14-1 after 18 to 24 hrs by two-fold serial dilution method; summary of the method: as §2
[9] = test system: Staphylococcus epidermidis; assay: Potency index, ratio of levofloxacin MIC to compound MIC for methicillin-resistant Staphylococcus epidermidis 14-22
Staphylococcus aureus [10] = assay: Antibacterial activity against methicillin-sensitive Staphylococcus aureus 14-4 after 18 to 24 hrs by two-fold serial dilution method; summary of the method: as §2
Staphylococcus aureus [11] = assay: Potency index, ratio of levofloxacin MIC to compound MIC for methicillin-resistant Staphylococcus aureus 14-5
Pseudomonas aeruginosa [12] = assay: Antibacterial activity against Pseudomonas aeruginosa 14-16 after 18 to 24 hrs by two-fold serial dilution method; summary of the method: as §2
Enterococcus faecium [13] = assay: Antibacterial activity against Enterococcus faecium 14-5 after 18 to 24 hrs by two-fold serial dilution method; summary of the method: as §2
Enterococcus faecalis [14] = assay: Antibacterial activity against Enterococcus faecalis 14-1 after 18 to 24 hrs by two-fold serial dilution method; summary of the method: as §2
Pseudomonas aeruginosa [15] = assay: Antibacterial activity against Pseudomonas aeruginosa 14-9 after 18 to 24 hrs by two-fold serial dilution method; summary of the method: as §2
Pseudomonas aeruginosa [16] = assay: Antibacterial activity against Pseudomonas aeruginosa ATCC 27853 after 18 to 24 hrs by two-fold serial dilution method; summary of the method: as §2
Staphylococcus aureus [17] = assay: Antibacterial activity against methicillin-resistant Staphylococcus aureus 14-4 after 18 to 24 hrs by two-fold serial dilution method; summary of the method: as §1
Klebsiella pneumoniae [18] = assay: Antibacterial activity against Klebsiella pneumoniae 14-2 after 18 to 24 hrs by two-fold serial dilution method; summary of the method: as §2
[19] = test system: Staphylococcus epidermidis; assay: Antibacterial activity against methicillin-resistant Staphylococcus epidermidis 14-21 after 18 to 24 hrs by two-fold serial dilution method; summary of the method: as §1
Klebsiella pneumoniae [20] = assay: Antibacterial activity against Klebsiella pneumoniae 14-1 after 18 to 24 hrs by two-fold serial dilution method; summary of the method: as §2
Enterococcus faecium [21] = assay: Antibacterial activity against Enterococcus faecium 14-2 after 18 to 24 hrs by two-fold serial dilution method; summary of the method: as §2
Escherichia coli [22] = assay: Antibacterial activity against extended-spectrum beta-lactamase producing Escherichia coli 14-2 after 18 to 24 hrs by two-fold serial dilution method; summary of the method: as §2
Enterococcus faecium [23] = assay: Potency index, ratio of levofloxacin MIC to compound MIC for Enterococcus faecium 14-6
[24] = test system: Staphylococcus epidermidis; assay: Antibacterial activity against methicillin-resistant Staphylococcus epidermidis 14-37 after 18 to 24 hrs by two-fold serial dilution method; summary of the method: as §1
Enterococcus faecium [25] = assay: Antibacterial activity against Enterococcus faecium 14-6 after 18 to 24 hrs by two-fold serial dilution method; summary of the method: as §2
Enterococcus faecalis [26] = assay: Antibacterial activity against Enterococcus faecalis 14-2 after 18 to 24 hrs by two-fold serial dilution method; summary of the method: as §2
Enterococcus faecium [27] = assay: Potency index, ratio of levofloxacin MIC to compound MIC for Enterococcus faecium 14-5
[28] = test system: Staphylococcus epidermidis; assay: Potency index, ratio of ciprofloxacin MIC to compound MIC for methicillin-resistant Staphylococcus epidermidis 14-37
Escherichia coli [29] = assay: Antibacterial activity against Escherichia coli 14-1 after 18 to 24 hrs by two-fold serial dilution method; summary of the method: as §2
[30] = test system: Staphylococcus epidermidis; assay: Antibacterial activity against methicillin-sensitive Staphylococcus epidermidis 14-2 after 18 to 24 hrs by two-fold serial dilution method; summary of the method: as §2
Enterococcus faecium [31] = assay: Potency index, ratio of ciprofloxacin MIC to compound MIC for Enterococcus faecium 14-2
[32] = test system: Staphylococcus epidermidis; assay: Antibacterial activity against methicillin-resistant Staphylococcus epidermidis 14-39 after 18 to 24 hrs by two-fold serial dilution method; summary of the method: as §1
Enterococcus faecalis [33] = assay: Potency index, ratio of ciprofloxacin MIC to compound MIC for Enterococcus faecalis 14-2
Staphylococcus aureus [34] = assay: Potency index, ratio of ciprofloxacin MIC to compound MIC for methicillin-resistant Staphylococcus aureus 14-4
Enterococcus faecium [35] = assay: Potency index, ratio of ciprofloxacin MIC to compound MIC for Enterococcus faecium 14-6
Staphylococcus aureus [36] = assay: Potency index, ratio of levofloxacin MIC to compound MIC for methicillin-resistant Staphylococcus aureus 14-4
Pseudomonas aeruginosa [37] = assay: Antibacterial activity against Pseudomonas aeruginosa 14-15 after 18 to 24 hrs by two-fold serial dilution method; summary of the method: as §2
Klebsiella pneumoniae [38] = assay: Antibacterial activity against extended-spectrum beta-lactamase producing Klebsiella pneumoniae 14-18 after 18 to 24 hrs by two-fold serial dilution method; summary of the method: as §2
[39] = test system: Staphylococcus epidermidis; assay: Antibacterial activity against methicillin-resistant Staphylococcus epidermidis 14-22 after 18 to 24 hrs by two-fold serial dilution method; summary of the method: as §1
[40] = test system: Staphylococcus epidermidis; assay: Potency index, ratio of levofloxacin MIC to compound MIC for methicillin-resistant Staphylococcus epidermidis 14-39
Staphylococcus aureus [41] = assay: Antibacterial activity against methicillin-sensitive Staphylococcus aureus 14-3 after 18 to 24 hrs by two-fold serial dilution method; summary of the method: as §2
[42] = test system: Staphylococcus epidermidis; assay: Potency index, ratio of ciprofloxacin MIC to compound MIC for methicillin-resistant Staphylococcus epidermidis 14-22
Staphylococcus aureus [43] = assay: Antibacterial activity against methicillin-resistant Staphylococcus aureus 14-5 after 18 to 24 hrs by two-fold serial dilution method; summary of the method: as §1
Klebsiella pneumoniae [44] = assay: Antibacterial activity against extended-spectrum beta-lactamase producing Klebsiella pneumoniae 14-19 after 18 to 24 hrs by two-fold serial dilution method; summary of the method: as §2
[45] = test system: Staphylococcus epidermidis; assay: Potency index, ratio of levofloxacin MIC to compound MIC for methicillin-resistant Staphylococcus epidermidis 14-37
Klebsiella pneumoniae [46] = assay: Antibacterial activity against Klebsiella pneumoniae 14-3 after 18 to 24 hrs by two-fold serial dilution method; summary of the method: as §2
Staphylococcus aureus [47] = assay: Potency index, ratio of ciprofloxacin MIC to compound MIC for methicillin-resistant Staphylococcus aureus 14-5
Enterococcus faecalis [48] = assay: Potency index, ratio of levofloxacin MIC to compound MIC for Enterococcus faecalis 14-2
Klebsiella pneumoniae [49] = assay: Antibacterial activity against extended-spectrum beta-lactamase producing Klebsiella pneumoniae 14-17 after 18 to 24 hrs by two-fold serial dilution method; summary of the method: as §2
Escherichia coli [50] = assay: Antibacterial activity against Escherichia coli 14-2 after 18 to 24 hrs by two-fold serial dilution method; summary of the method: as §2
Pseudomonas aeruginosa [51] = assay: Antibacterial activity against Pseudomonas aeruginosa 14-14 after 18 to 24 hrs by two-fold serial dilution method; summary of the method: as §2
Staphylococcus aureus [52] = assay: Antibacterial activity against methicillin-sensitive Staphylococcus aureus 14-1 after 18 to 24 hrs by two-fold serial dilution method; summary of the method: as §2
[53] = test system: Staphylococcus epidermidis; assay: Potency index, ratio of ciprofloxacin MIC to compound MIC for methicillin-resistant Staphylococcus epidermidis 14-39
Staphylococcus aureus [54] = assay: Antibacterial activity against Staphylococcus aureus CMCC 26003 after 18 to 24 hrs by two-fold serial dilution method; summary of the method: as §2
Enterococcus faecium [55] = assay: Potency index, ratio of ciprofloxacin MIC to compound MIC for Enterococcus faecium 14-5

O=C(O)c1cn2c3c(c(N4C/C(=N/OCc5ccccc5)C(CNC5CC5)C4)c(F)cc3c1=O)OC[C@@H]2CF (stereo partly specified)
Ratio (Enterococcus faecalis [1]): 2
Ratio (Enterococcus faecalis [2]): 2
Ratio [3]: 2
Ratio [4]: 2
Ratio (Enterococcus faecium [5]): 2
MIC (Streptococcus pneumoniae): 0.125 µg/mL (≈ 0.232 µM)
MIC (Klebsiella pneumoniae [6]): > 64 µg/mL
MIC (Escherichia coli [7]): 1 µg/mL (≈ 1.86 µM)
MIC (Escherichia coli [8]): 4 µg/mL (≈ 7.43 µM)
Ratio [9]: 2
MIC (Staphylococcus aureus [10]): 0.03 µg/mL (≈ 0.0557 µM)
Ratio (Staphylococcus aureus [11]): 2
MIC (Pseudomonas aeruginosa [12]): 32 µg/mL (≈ 59.4 µM)
MIC (Enterococcus faecium [13]): 8 µg/mL (≈ 14.9 µM)
MIC (Enterococcus faecalis [14]): 1 µg/mL (≈ 1.86 µM)
MIC (Pseudomonas aeruginosa [15]): 32 µg/mL (≈ 59.4 µM)
MIC (Pseudomonas aeruginosa [16]): 32 µg/mL (≈ 59.4 µM)
MIC (Staphylococcus aureus [17]): 2 µg/mL (≈ 3.71 µM)
MIC (Klebsiella pneumoniae [18]): 32 µg/mL (≈ 59.4 µM)
MIC [19]: 2 µg/mL (≈ 3.71 µM)
MIC (Klebsiella pneumoniae [20]): 64 µg/mL (≈ 119 µM)
MIC (Enterococcus faecium [21]): 1 µg/mL (≈ 1.86 µM)
MIC (Escherichia coli [22]): > 64 µg/mL
Ratio (Enterococcus faecium [23]): 2
MIC [24]: 2 µg/mL (≈ 3.71 µM)
MIC (Enterococcus faecium [25]): 8 µg/mL (≈ 14.9 µM)
MIC (Enterococcus faecalis [26]): 0.25 µg/mL (≈ 0.464 µM)
Ratio (Enterococcus faecium [27]): 2
Ratio [28]: 2
MIC (Escherichia coli [29]): > 64 µg/mL
MIC [30]: 8 µg/mL (≈ 14.9 µM)
Ratio (Enterococcus faecium [31]): 2
MIC [32]: 2 µg/mL (≈ 3.71 µM)
Ratio (Enterococcus faecalis [33]): 2
Ratio (Staphylococcus aureus [34]): 2
Ratio (Enterococcus faecium [35]): 2
Ratio (Staphylococcus aureus [36]): 2
MIC (Pseudomonas aeruginosa [37]): 64 µg/mL (≈ 119 µM)
MIC (Klebsiella pneumoniae [38]): 32 µg/mL (≈ 59.4 µM)
MIC [39]: 2 µg/mL (≈ 3.71 µM)
Ratio [40]: 2
MIC (Staphylococcus aureus [41]): 0.015 µg/mL (≈ 0.0279 µM)
Ratio [42]: 2
MIC (Staphylococcus aureus [43]): 4 µg/mL (≈ 7.43 µM)
MIC (Klebsiella pneumoniae [44]): 32 µg/mL (≈ 59.4 µM)
Ratio [45]: 2
MIC (Klebsiella pneumoniae [46]): 64 µg/mL (≈ 119 µM)
Ratio (Staphylococcus aureus [47]): 2
Ratio (Enterococcus faecalis [48]): 2
MIC (Klebsiella pneumoniae [49]): 64 µg/mL (≈ 119 µM)
MIC (Escherichia coli [50]): > 64 µg/mL
MIC (Pseudomonas aeruginosa [51]): 64 µg/mL (≈ 119 µM)
MIC (Staphylococcus aureus [52]): 1 µg/mL (≈ 1.86 µM)
Ratio [53]: 2
MIC (Staphylococcus aureus [54]): < 0.008 µg/mL
Ratio (Enterococcus faecium [55]): 2
